Only some compounds are listed: those with a hit (about 2.9% of all), similar ones and a draw of the others.
GalR3 antag: GalR3 antagonists in HEK293 cells, primary screen, cell-based, fluorescence readout. Galanin receptor type 3 (Homo sapiens), O60755. HEK293 GalR3-CNG cAMP membrane potential fluorescence; galR3 body fused to GalR1 C-terminus. inhibition, % at 3 µM. hit rate 0.44% among 360,000. AID 651719, 2012;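 active = inhibition above the screen-wide average plus 3 SD, cut at about 13% in these data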;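 note: forskolin and galanin both at EC90 stimulate the cells; cAMP rise reported by CNG channel membrane potential dye signal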
Target sequence (O60755 1-299 limits assumed): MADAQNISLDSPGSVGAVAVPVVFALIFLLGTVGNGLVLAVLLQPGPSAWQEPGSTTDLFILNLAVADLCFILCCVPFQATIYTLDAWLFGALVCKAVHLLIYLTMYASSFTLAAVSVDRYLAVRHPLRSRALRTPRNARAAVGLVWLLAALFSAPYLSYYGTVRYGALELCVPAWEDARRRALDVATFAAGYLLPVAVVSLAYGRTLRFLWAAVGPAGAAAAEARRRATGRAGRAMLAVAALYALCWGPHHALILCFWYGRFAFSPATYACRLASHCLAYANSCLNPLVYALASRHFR
H9c2 TAG inh: inhibitors of triacylglycerol accumulation, primary screen, cell-based, uHTS, fluorescence, H9c2. inhibition, % at 12.5 µM. AID 651582, 2012. H9c2 cells, Nile Red lipid (TAG) fluorescence; cells loaded with 200 µM oleic acid. hit rate 0.66% among 230,000;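 active = pattern-corrected inhibition of lipid staining of at least 50% with the nuclear-stain viability signal not falling by more than 50%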
MC4R antag cAMP: MC4R antagonists of cAMP signaling, primary screen, cell-based, TR-FRET, antagonist arm of biased-ligand search; Melanocortin receptor 4 (Homo sapiens), P32245; MC4R-expressing cells, MTII-stimulated cAMP, LANCE TR-FRET; inhibition, % at 6.5 µM; hit rate 0.48% among 360,000; AID 540295, 2011;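 active = inhibition above its plate's cutoff, the mean of tested wells on that plate plus 3 SD, cut at about 29% in these data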
Target sequence (P32245 whole entry, looked up): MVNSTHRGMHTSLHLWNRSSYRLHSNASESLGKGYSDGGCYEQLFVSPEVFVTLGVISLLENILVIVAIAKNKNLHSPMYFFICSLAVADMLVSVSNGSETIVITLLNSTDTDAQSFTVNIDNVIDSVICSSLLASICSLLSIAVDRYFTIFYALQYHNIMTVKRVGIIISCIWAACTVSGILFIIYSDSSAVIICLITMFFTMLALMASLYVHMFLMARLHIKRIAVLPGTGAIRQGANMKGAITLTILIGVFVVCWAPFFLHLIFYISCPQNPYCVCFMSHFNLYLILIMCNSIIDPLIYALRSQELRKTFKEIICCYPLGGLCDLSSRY
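Assay system: U2OS-MC4R stable cell line; Also added: Melanotan II; Technique: Eu-cAMP/anti-cAMP TR-FRET, emission 671 nm; Times: 30-min compound, 1-h challenge, 1-h detection, room temperature.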
Efflux pump inh: inhibitors of Candida efflux pumps in yeast, primary screen, S. cerevisiae, Nile Red, multiplex. S. cerevisiae Candida pump triplex. inhibition, % at 10 µM. hit rate 0.44% among 330,000. AID 485275, 2010;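 active = plate passing quality check with inhibition over a set limit, or well fluorescence over plate mean plus 4 SD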;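 note: Nile Red retained in pooled yeast measured as flow cytometry median fluorescence; higher means more Nile Red kept so more efflux inhibition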
Calb FLC: C. albicans growth inhibition with fluconazole, primary screen, CaCi-2 strain, Alamar Blue fluorescence | C. albicans CaCi-2 + fluconazole, 48 h | AID 1979, 2009 | hit rate 0.57% among 300,000 | growth inhibition, % (no concentration beside the values);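 active = growth inhibition above about 58% in most replicates, limit read from the data, passing the limit was not always enough; inconclusive = exactly half the replicates above a set limit; inactive = most replicates below a set limit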;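 note: all wells also contain fluconazole at 8 µg/ml as a sub-toxic cotreatment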
MC4R ag barr: MC4R agonists recruiting beta-arrestin, primary screen, cell-based, luminescence, agonist arm of biased-ligand search. activation, % at 8.9 µM. Melanocortin receptor 4 (Homo sapiens), P32245. hit rate 0.98% among 360,000. U2OS MC4R beta-arrestin complementation; percent of melanotan II response, DMSO zero. AID 540308, 2011;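 active = activation above a per-plate cutoff, the mean activation of sample wells on that plate plus 3 SD, cut at about 8% in these data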
GalR3 antag conf: GalR3 antagonist hit confirmation, cell-based, fluorescence, triplicate; AID 652245, 2013; hit rate 59% among 1,600; shares compounds with GalR3 antag; inhibition, % at 3 µM; HEK293 GalR3 CNG cAMP biosensor, membrane potential fluorescence; galR3 fused to GalR1 carboxy tail; challenged with forskolin and galanin at EC90;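 active = inhibition above the primary screen's cutoff, the mean inhibition of all screened compounds plus 3 SD, cut at about 13% in these data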
HEK-CNG parental: nonspecific cAMP agonists in parental HEK-CNG cells, counter-screen for GalR3 antagonist project, cell-based, fluorescence, high throughput. shares compounds with GalR3 antag. HEK293-CNG parental cells, cAMP membrane potential fluorescence; normalised: DMSO wells 0%, forskolin wells 100%. activation, % at 3 µM. hit rate 10% among 1,600; in the data active = activation above about 1.3%
Each line names hits and unclear results; the compound was inactive in the other large screens (follow-up assays come after a bar, where shown).

Cc1cc(C)nc(/N=C(\N)Nc2ccc(OCc3ccccc3)cc2)n1	GalR3 antag 34.6 | GalR3 antag conf inactive | HEK-CNG parental 7.8
Cn1c(=O)[nH]c2c(Cl)nccc21	GalR3 antag 16 | GalR3 antag conf inactive | HEK-CNG parental inactive
CCCCCCn1cc(CN2CC(N3CCCC3)CS2(=O)=O)nn1 (stereo not given)	none (no result: H9c2 TAG inh, MC4R antag cAMP, Efflux pump inh, Calb FLC, MC4R ag barr)
CC(=O)N1CCN(c2ccc(NC(=S)NC(=O)COc3ccc(C(C)(C)C)cc3)cc2)CC1	GalR3 antag 30 (no result: H9c2 TAG inh) | GalR3 antag conf 95 | HEK-CNG parental inactive
C/C(=N\NC(=O)CSCc1ccc(Cl)cc1)c1ccc(NC(=O)c2ccccc2)cc1	none
COC(=O)C(C)Sc1nc2c(c(=O)[nH]c(=O)n2C)n1CCC(C)C (stereo not given)	GalR3 antag 55 | GalR3 antag conf 13 | HEK-CNG parental inactive
CC1(C(=O)NS(=O)(=O)c2cccc(C#N)c2)CCN1C(=O)c1ccc(C2CCCCC2)cc1 (stereo not given)	none (no result: Efflux pump inh, Calb FLC)
COc1ccc([C@H]2CC(=O)C[C@@H](CCn3nnc4ccccc43)O2)cc1	none (no result: H9c2 TAG inh, MC4R antag cAMP, Efflux pump inh, Calb FLC, MC4R ag barr)
O=[N+]([O-])c1ccc(N=Nc2c(Cl)cc(O)cc2Cl)cc1	GalR3 antag 35, Calb FLC inconclusive (no result: H9c2 TAG inh) | GalR3 antag conf 31 | HEK-CNG parental 3.9
O=C(CSc1cccc[n+]1[O-])N1CCCCCC1	none
NC(=O)c1nnn(Cc2cc(Cl)c(C(=O)c3ccc(Cl)cc3)c(Cl)c2)c1N	GalR3 antag 96.7 (no result: H9c2 TAG inh, MC4R antag cAMP, Efflux pump inh, Calb FLC, MC4R ag barr) | GalR3 antag conf 120.2 | HEK-CNG parental inactive
COc1ccccc1N1CCN(Cc2cc(=O)oc3cc(C)cc(C)c23)CC1	none (no result: H9c2 TAG inh, MC4R antag cAMP, Efflux pump inh, Calb FLC, MC4R ag barr)
NC(=O)c1ccc(N2CCN(S(=O)(=O)c3ccccc3)CC2)c([N+](=O)[O-])c1	GalR3 antag 32 | GalR3 antag conf 116 | HEK-CNG parental inactive
CCOC(=O)c1c(C)c2c(n1C)CCC/C2=N\O	GalR3 antag 66 (no result: Calb FLC) | GalR3 antag conf 32 | HEK-CNG parental inactive
CN(C(=O)c1ccc(NC(=O)Cc2ccc(NC(=O)C3CCN(S(=O)(=O)c4cccc([N+](=O)[O-])c4)CC3)cc2)cc1)C1CCCC1	none (no result: Efflux pump inh, Calb FLC)
CCCCCCCn1c2c(c(=N)c3c1CCC3)CCCC2	GalR3 antag 31, Calb FLC 94 (no result: Efflux pump inh) | GalR3 antag conf 44 | HEK-CNG parental 6.0
S=c1[nH]ncc2ccccc12	none (no result: H9c2 TAG inh)
O=C1NC(=O)C(c2ccccc2[N+](=O)[O-])=C1Nc1ccc(O)c(Cl)c1	GalR3 antag 12.9 | GalR3 antag conf inactive | HEK-CNG parental inactive
O=C(NCCc1ccc(Cl)cc1)c1cccc(S(=O)(=O)N2CCCC2)c1	none (no result: Efflux pump inh, Calb FLC)
CCC(=O)NC(c1ccco1)c1cc(Cl)c2cccnc2c1OC (stereo not given)	none (no result: Calb FLC)
CCOC(=O)C1=C(C)NC2=C(C(=O)CCC2)C1c1ccc(O)c(OCC)c1 (stereo not given)	GalR3 antag 16 (no result: H9c2 TAG inh) | GalR3 antag conf 24 | HEK-CNG parental inactive
COc1cccc(/C=C2\SC(=S)N(NC(=O)c3ccncc3)C2=O)c1	GalR3 antag 14 | GalR3 antag conf inactive | HEK-CNG parental inactive
CCOC(=O)c1c(/N=C/N(C)C)sc(C)c1C	none
O=C(/C=C/[C@H]1O[C@@H](n2ccc(=O)[nH]c2=O)[C@H](O)[C@@H]1O)NCc1ccc2c(c1)OCO2	none (no result: H9c2 TAG inh, MC4R antag cAMP, Efflux pump inh, Calb FLC, MC4R ag barr)
Cc1ccc(CNC(=O)c2ccc(N3CCC4(CC3)CC(c3cccc(Br)c3)=NO4)c(NC(=O)c3ccccc3)c2)cc1	GalR3 antag 14 (no result: H9c2 TAG inh) | GalR3 antag conf 23 | HEK-CNG parental inactive
CC(=O)NC(CC(=O)OCC(=O)c1c(N)n(CC(C)C)c(=O)n(C)c1=O)c1ccccc1 (stereo not given)	none
Cc1ccccc1C(=O)Nc1ccc(-c2nc3ccc(C(=O)c4ccccc4)cc3[nH]2)cc1	none
Cc1ccc(CN2CCN(/N=C/c3ccc(C(F)(F)F)cc3)CC2)cc1	GalR3 antag 16 (no result: H9c2 TAG inh) | GalR3 antag conf inactive | HEK-CNG parental inactive
COc1cc(-c2cnc3c(NC=O)cc(-c4ccccc4Cl)cn23)cc(OC)c1OC	GalR3 antag 19.2 (no result: Efflux pump inh, Calb FLC) | GalR3 antag conf 26.0 | HEK-CNG parental 1.6
CCCN(C(=O)Cn1ncc2c(=O)oc3ccccc3c21)c1cccc(C)c1	none
COc1ccc(Nc2nc(-c3cccs3)nc3ccccc23)cc1	Calb FLC inconclusive (no result: H9c2 TAG inh)
Cc1ccc(OCCN2CCN(c3ncnc4sc(C)c(C)c34)CC2)cc1	GalR3 antag 100.8 (no result: H9c2 TAG inh) | GalR3 antag conf 104.2 | HEK-CNG parental inactive
COc1c2c(cc3c1c(=O)c1ccccc1n3C)OCO2	none (no result: H9c2 TAG inh, MC4R antag cAMP, Efflux pump inh, Calb FLC, MC4R ag barr)
O=[N+]([O-])c1nccn1CCCCCCCCCCCN1CCOCC1	none (no result: H9c2 TAG inh, MC4R antag cAMP, Efflux pump inh, Calb FLC, MC4R ag barr)
CSc1ncnc2c1ncn2CCCNC1CCN(Cc2ccccc2)CC1	none (no result: Efflux pump inh, Calb FLC)
CC(=O)c1c(C)[nH]c(C(=O)OCC(=O)NCc2ccc(Cl)cc2)c1C	none (no result: Calb FLC)
CCCCC1Cc2[nH][nH]c(=O)c2C(c2ccc(Cl)cc2)O1 (stereo not given)	none (no result: H9c2 TAG inh, MC4R antag cAMP, Efflux pump inh, Calb FLC, MC4R ag barr)
CC(C)[C@H](NC(=O)CC1CCCC1)C(=O)N1CCC[C@H]1C(=O)NCCc1ccccc1Cl	none (no result: H9c2 TAG inh, MC4R antag cAMP, Efflux pump inh, Calb FLC, MC4R ag barr)
COc1cc(F)ccc1Oc1cccc2c1S(=O)(=O)N(C1CC1)C[C@@H](COCc1ccccc1)O2	none (no result: H9c2 TAG inh, MC4R antag cAMP, Efflux pump inh, Calb FLC, MC4R ag barr)
N/C(Cc1nc(-c2ccc(F)cc2)cs1)=N\O	none
CC1(C)CC(N2CCCCC2)=CC(=[N+]2CCCCC2)C1	GalR3 antag 47 | GalR3 antag conf 13 | HEK-CNG parental inactive

High-throughput results from PubChem.
